Reference: PMC9988221 (Journal of Clinical Psychopharmacology, 2023)
Like-named read-outs stand apart in the source and are kept apart here.

What was measured:
[1] = Attainment of BI 425809 steady state; format: in vivo, human
[2] = molecular target: CYP2C9 (Homo sapiens, UniProt P11712); assay: Reversible CYP inhibition in human liver microsomes, diclofenac substrate
[3] = system: CYP3A4 mRNA; format: in vitro ADME, human; details: for Emax for induction of CYP3A4 mRNA levels: 10 to 30 μM BI 425809
[4] = system: CYP3A4; assay: Basic induction model; design: species or system human
[5] = molecular target: T1, CYP1A2 (Homo sapiens, UniProt P05177); assay: Reversible CYP inhibition in human liver microsomes, phenacetin substrate
T1 sequence (P05177 1-516): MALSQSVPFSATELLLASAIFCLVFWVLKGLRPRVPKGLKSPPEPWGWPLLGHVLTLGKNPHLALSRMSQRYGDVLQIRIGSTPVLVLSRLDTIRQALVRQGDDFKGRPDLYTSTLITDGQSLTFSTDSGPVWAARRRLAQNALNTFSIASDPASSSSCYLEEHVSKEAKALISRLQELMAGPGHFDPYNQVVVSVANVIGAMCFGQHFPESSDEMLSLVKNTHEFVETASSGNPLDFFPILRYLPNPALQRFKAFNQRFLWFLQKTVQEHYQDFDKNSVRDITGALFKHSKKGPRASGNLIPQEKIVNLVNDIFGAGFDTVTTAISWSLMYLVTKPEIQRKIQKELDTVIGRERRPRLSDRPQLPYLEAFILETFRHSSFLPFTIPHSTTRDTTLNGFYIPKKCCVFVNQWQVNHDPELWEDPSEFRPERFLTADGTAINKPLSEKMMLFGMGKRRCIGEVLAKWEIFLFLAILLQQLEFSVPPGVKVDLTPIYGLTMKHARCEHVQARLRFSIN

[6] = molecular target: CYP2C19 (Homo sapiens, UniProt P33261); assay: Reversible CYP inhibition in human liver microsomes, S-mephenytoin substrate
Sequence of CYP2C19 (P33261 whole entry): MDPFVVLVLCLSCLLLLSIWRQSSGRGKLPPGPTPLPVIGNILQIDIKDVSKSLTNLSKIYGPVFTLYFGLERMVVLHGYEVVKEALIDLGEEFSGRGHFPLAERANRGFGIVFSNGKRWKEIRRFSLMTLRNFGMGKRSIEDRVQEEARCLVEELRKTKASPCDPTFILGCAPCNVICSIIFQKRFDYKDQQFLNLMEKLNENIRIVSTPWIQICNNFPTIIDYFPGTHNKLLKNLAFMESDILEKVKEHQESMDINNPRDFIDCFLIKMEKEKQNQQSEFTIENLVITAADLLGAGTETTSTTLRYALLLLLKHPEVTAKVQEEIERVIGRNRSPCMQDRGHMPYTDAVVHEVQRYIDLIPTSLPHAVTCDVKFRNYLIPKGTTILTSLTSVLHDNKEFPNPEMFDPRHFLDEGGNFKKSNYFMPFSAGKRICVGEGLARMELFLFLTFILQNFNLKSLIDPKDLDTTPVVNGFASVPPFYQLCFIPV

[7] = molecular target: T2, CYP2C8 (Homo sapiens, UniProt P10632); assay: Reversible CYP inhibition in human liver microsomes, amodiaquine substrate
T2 sequence (P10632 1-490): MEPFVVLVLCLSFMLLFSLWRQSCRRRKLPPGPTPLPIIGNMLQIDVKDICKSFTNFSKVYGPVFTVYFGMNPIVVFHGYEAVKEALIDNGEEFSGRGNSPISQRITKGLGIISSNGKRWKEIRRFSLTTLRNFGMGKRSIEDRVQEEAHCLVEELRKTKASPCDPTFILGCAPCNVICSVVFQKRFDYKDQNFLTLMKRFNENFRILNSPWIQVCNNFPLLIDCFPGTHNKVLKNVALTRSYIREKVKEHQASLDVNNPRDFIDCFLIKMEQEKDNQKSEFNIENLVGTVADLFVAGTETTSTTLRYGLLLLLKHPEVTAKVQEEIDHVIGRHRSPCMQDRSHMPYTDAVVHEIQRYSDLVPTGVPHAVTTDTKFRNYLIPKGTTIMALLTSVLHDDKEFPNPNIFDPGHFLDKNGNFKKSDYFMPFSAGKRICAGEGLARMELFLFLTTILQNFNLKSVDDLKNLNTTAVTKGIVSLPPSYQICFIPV

[8] = system: CYP3A4; details: for Emax for induction of CYP3A4 activity: BI 425809 10 to 30 μM, 48 hours
[9] = format: in vivo, human; details: once-daily BI 425809 25 mg; midazolam exposure
[10] = molecular target: T3, CYP2B6 (Homo sapiens, UniProt P20813); assay: Reversible CYP inhibition in human liver microsomes, bupropion substrate
T3 sequence (P20813 1-491): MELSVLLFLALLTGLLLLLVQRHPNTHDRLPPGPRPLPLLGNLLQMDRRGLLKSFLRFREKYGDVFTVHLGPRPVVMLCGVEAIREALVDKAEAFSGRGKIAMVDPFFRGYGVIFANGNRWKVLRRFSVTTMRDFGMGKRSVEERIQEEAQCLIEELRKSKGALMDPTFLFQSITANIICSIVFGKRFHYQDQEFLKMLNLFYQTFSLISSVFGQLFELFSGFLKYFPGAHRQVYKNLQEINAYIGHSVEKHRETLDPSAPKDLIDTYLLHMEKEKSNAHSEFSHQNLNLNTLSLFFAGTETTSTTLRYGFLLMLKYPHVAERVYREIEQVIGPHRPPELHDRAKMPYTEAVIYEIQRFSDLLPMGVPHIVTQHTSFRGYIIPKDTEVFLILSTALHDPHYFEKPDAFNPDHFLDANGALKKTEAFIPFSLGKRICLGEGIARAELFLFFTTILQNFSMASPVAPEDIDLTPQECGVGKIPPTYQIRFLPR

[11] = molecular target: CYP2D6 (Homo sapiens, UniProt P10635); assay: Reversible CYP inhibition in human liver microsomes, dextromethorphan substrate
Sequence of CYP2D6 (P10635 whole entry): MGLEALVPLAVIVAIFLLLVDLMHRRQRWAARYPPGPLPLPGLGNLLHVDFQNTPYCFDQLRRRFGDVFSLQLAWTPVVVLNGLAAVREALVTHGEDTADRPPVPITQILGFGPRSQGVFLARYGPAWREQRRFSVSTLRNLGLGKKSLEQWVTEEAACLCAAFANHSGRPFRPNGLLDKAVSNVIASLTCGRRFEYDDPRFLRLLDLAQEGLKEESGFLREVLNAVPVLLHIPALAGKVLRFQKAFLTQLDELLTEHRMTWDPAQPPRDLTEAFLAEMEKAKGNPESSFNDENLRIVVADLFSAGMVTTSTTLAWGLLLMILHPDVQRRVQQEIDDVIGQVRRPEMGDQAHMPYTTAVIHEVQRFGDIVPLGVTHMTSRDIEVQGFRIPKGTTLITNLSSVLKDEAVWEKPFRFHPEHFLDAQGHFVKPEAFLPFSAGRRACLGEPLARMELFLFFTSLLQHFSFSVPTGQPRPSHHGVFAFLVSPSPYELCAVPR

[12] = Unbound plasma fraction; format: in vitro ADME; details: derived from other preclinical studies (data not shown)
[13] = molecular target: P-gp (Homo sapiens, UniProt P08183); format: in vitro ADME
Sequence of P-gp (P08183 whole entry): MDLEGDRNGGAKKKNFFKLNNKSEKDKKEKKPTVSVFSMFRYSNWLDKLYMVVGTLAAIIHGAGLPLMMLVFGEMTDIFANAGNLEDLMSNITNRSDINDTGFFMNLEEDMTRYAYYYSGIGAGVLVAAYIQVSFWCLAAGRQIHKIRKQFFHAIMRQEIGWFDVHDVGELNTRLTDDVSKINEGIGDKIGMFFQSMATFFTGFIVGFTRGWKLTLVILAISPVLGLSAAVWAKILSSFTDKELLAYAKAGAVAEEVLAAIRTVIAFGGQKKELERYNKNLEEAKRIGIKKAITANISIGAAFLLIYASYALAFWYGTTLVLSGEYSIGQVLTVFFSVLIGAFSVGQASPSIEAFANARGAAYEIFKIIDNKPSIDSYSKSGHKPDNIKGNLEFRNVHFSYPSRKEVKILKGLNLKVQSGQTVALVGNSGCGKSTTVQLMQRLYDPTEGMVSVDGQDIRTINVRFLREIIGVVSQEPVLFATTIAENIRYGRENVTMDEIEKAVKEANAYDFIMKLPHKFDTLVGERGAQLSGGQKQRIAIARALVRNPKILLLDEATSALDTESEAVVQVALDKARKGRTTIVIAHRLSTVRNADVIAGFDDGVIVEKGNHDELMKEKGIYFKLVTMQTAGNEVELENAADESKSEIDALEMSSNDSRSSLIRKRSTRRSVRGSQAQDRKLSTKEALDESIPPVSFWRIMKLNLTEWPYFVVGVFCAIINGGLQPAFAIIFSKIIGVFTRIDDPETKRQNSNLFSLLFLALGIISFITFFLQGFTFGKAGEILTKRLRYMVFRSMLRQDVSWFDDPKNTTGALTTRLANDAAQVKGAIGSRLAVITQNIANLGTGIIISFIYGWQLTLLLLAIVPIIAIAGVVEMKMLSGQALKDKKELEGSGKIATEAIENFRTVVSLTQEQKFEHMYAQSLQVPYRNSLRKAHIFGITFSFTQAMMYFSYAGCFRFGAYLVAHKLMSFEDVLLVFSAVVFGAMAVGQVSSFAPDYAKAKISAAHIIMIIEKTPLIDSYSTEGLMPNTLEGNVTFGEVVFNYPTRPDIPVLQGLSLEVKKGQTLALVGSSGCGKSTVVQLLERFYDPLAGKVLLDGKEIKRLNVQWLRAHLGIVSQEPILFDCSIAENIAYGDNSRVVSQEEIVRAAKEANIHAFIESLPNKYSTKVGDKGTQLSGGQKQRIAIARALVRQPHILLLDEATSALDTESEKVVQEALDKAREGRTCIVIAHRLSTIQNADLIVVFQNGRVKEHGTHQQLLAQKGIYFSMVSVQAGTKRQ
Method in brief: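 Bidirectional Caco-2 monolayer transport in HBSS with 15 mM HEPES, pH 7.4, after 30 min equilibration. [³H]digoxin (1 μM) went in the donor side, and test compound (1–100 μM) or zosuquidar (1 μM) on both sides. After 30 min preincubation, sampling ran to 90 min and was read by scintillation counting. Papp gave the B-to-A/A-to-B efflux ratio, and IC50 with slope factor came from nonlinear regression of efflux ratio against inhibitor concentration.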

[14] = cited from earlier work
[15] = system: human hepatocytes; assay: Cell viability of hepatocytes in the induction assay; format: cell-based; details: hepatocytes from any donor; BI 425809 up to 30 μM
[16] = system: CYP3A4; assay: in vitro; details: human, Emax for induction of CYP3A4 activity, % of positive control effect
[17] = system: CYP3A4/5; details: human, human liver microsomes
[18] = Safety and tolerability; format: in vivo, human; details: this study, healthy male participants
Method in brief: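 Phase I open-label, single-sequence crossover in healthy men. No specific safety endpoints were set. Counts of participants with treatment-emergent AEs (drug-related, serious, special interest, other significant), including clinically relevant physical and neurological examination findings, were analysed in the treated set. End-of-trial visit was 11–16 days after the last test compound dose.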

Sequence of CYP2C9 (P11712 whole entry): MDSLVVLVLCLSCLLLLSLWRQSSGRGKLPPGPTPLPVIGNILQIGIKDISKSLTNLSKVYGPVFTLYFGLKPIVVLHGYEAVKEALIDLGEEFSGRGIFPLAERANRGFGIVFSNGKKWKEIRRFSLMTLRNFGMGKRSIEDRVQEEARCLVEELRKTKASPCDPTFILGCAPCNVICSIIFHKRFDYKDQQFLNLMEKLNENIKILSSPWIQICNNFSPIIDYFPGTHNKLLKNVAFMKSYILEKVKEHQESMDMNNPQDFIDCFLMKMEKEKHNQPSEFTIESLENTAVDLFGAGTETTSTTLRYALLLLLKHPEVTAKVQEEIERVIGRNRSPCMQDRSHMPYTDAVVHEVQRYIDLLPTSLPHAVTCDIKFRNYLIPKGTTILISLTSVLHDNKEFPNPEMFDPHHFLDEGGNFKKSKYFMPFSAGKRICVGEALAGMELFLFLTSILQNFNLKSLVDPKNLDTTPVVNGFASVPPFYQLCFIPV

Q: What does the source list for `C[C@@H](Oc1ccc(S(C)(=O)=O)cc1C(=O)N1C[C@@H]2C[C@]2(c2cc(C(F)(F)F)on2)C1)C(F)(F)F` [BI 425809]?
A: steady state reached by ([1]; BI 425809 25 mg once daily, Cpre on days 8, 9, 10): ≤ 8 days; adjusted gMean ratios of Cpre of the compared sampling time points ([1]; pairwise comparisons of days 8, 9, and 10 in period 2): ~100%; IC50 [2]: 54.9 µM; Emax for induction of CYP3A4 mRNA levels ([3]; hepatocytes donor 1): 14 fold; Emax for induction of CYP3A4 mRNA levels ([3]; hepatocytes donor 2): 13 fold; Emax for induction of CYP3A4 mRNA levels ([3]; hepatocytes donor 3): 37 fold; induction of CYP3A4 mRNA levels (in words) ([3]; hepatocytes from donors 1, 2, and 3): concentration-dependent induction; EC50 at 48 h ([3]; human, sandwich-cultured primary human hepatocytes): 1.96 µM; Emax for induction of CYP3A4 ([3]; mRNA levels of all three donors fitted to 3-parameter sigmoidal model): 18.7 fold; R3 (change in hepatic metabolic clearance of a sensitive CYP3A4 substrate) ([4]; basic model, 2020 FDA guidance, unbound plasma fraction 0.196): 0.12; Imax,u, maximum unbound plasma concentration ([4]; input of the basic induction model): approximately 121 nM; IC50 [5]: > 100 µM; IC50 [6]: > 100 µM; IC50 [7]: > 100 µM; Emax for induction of CYP3A4 activity ([8]; hepatocytes donor 1): 10 fold; Emax for induction of CYP3A4 activity ([8]; hepatocytes donor 2): 3.4 fold; Emax for induction of CYP3A4 activity ([8]; hepatocytes donor 3): 6.6 fold; induction of CYP3A4 activity (in words) ([8]; human hepatocytes): Concentration-dependent induction; CYP3A4 induction in vivo (in words) [9]: mild inducer of CYP3A4 in vivo; IC50 [10]: > 100 µM; IC50 [11]: > 100 µM; unbound plasma fraction [12]: 0.196; IC50 [13]: 14 µM; effect on P-gp-mediated transcellular transport of digoxin (in words) ([13]; Caco-2 cell monolayer, zosuquidar 1 μM, BI 425809 1-100 μM): concentration-dependent inhibition; I2/IC50 ratio ([13]; I2 = dose[mol]/250 mL): approximately 13; increase of cerebrospinal fluid glycine levels, average ([14]; doses of 10 mg and 25 mg, healthy volunteers): 50%; tolerability ([14]; once-daily oral administration up to 75 mg, Phase I studies): generally well tolerated; steady state reached after ([14]; previous study): 6 days; cell viability relative to vehicle control [15]: No decrease in cell viability; Emax [16]: 37%; IC50 [17]: > 100 µM; tolerability [18]: well tolerated
